Marks after values point to notes of the source that are not given here.
Experiments:
Assay type in all cases: cell-based
[1] = biological target: human P2Y12 receptor F198P mutant (Homo sapiens, UniProt Q9H244, F198P); experiment: cAMP assay, CHO-K1 cells expressing F198P mutant P2Y12
[2] = biological target: human P2Y12 receptor Y109S mutant (Homo sapiens, UniProt Q9H244, Y109S); experiment: cAMP assay, CHO-K1 cells expressing Y109S mutant P2Y12
[3] = biological target: human P2Y12 receptor R256Q/R265W double mutant (Homo sapiens, UniProt Q9H244, R256Q/R265W); experiment: cAMP assay, CHO-K1 cells expressing R256Q/R265W double mutant P2Y12
[4] = biological target: human P2Y12 receptor F104S mutant (Homo sapiens, UniProt Q9H244, F104S); experiment: cAMP assay, CHO-K1 cells expressing F104S mutant P2Y12
[5] = biological target: human P2Y12 receptor R265W mutant (Homo sapiens, UniProt Q9H244, R265W); experiment: cAMP assay, CHO-K1 cells expressing R265W mutant P2Y12
[6] = biological target: human P2Y12 receptor S288P mutant (Homo sapiens, UniProt Q9H244, S288P); experiment: cAMP assay, CHO-K1 cells expressing S288P mutant P2Y12
[7] = biological target: human P2Y12 receptor wild-type (Homo sapiens, UniProt Q9H244)
In short: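 CHO-K1 stably expressing N-terminally HA-tagged human P2Y12 (Ham's F-12, 10% FBS, 500 µg/ml hygromycin B); [3H]adenine-labelled overnight, 0.4 mM IBMX 10 min, then 20 µM forskolin with ADP (0.01–10 µM) and/or antagonist (0.001–1 µM, against 10 µM ADP) 5 min, 37°C. TCA stop; [3H]cAMP/([3H]ATP+[3H]cAMP) conversion, normalized to forskolin alone; IC50 calculated; mean ± S.E.M., n=3.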

[8] = biological target: human P2Y12 receptor R256Q mutant (Homo sapiens, UniProt Q9H244, R256Q); experiment: cAMP assay, CHO-K1 cells expressing R256Q mutant P2Y12
[9] = biological target: human P2Y12 receptor R256T mutant (Homo sapiens, UniProt Q9H244, R256T); experiment: cAMP assay, CHO-K1 cells expressing R256T mutant P2Y12
[10] = biological target: human P2Y12 receptor H253S mutant (Homo sapiens, UniProt Q9H244, H253S); experiment: cAMP assay, CHO-K1 cells expressing H253S mutant P2Y12
[11] = CHO-K1, read-out: inhibition of cAMP at 10 μM ADP

Chain of human P2Y12 receptor F198P mutant (Q9H244 whole entry F198P): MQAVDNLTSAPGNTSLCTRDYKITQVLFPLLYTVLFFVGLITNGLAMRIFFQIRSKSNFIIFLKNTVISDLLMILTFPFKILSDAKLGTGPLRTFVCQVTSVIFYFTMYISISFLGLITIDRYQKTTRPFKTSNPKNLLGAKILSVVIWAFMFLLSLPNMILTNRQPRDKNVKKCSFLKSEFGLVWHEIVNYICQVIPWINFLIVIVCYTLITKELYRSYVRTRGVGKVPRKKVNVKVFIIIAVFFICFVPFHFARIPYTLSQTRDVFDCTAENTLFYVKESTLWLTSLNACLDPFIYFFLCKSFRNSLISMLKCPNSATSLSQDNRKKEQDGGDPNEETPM
Chain of human P2Y12 receptor wild-type (Q9H244 whole entry): as the sequence (Q9H244 whole entry F198P) above, with P198F counted along it
Chain of human P2Y12 receptor Y109S mutant (Q9H244 whole entry Y109S): as the sequence (Q9H244 whole entry F198P) above, with Y109S, P198F counted along it
Chain of human P2Y12 receptor R256Q mutant (Q9H244 whole entry R256Q): as the sequence (Q9H244 whole entry F198P) above, with P198F, R256Q counted along it
Chain of human P2Y12 receptor R256Q/R265W double mutant (Q9H244 whole entry R256Q/R265W): as the sequence (Q9H244 whole entry F198P) above, with P198F, R256Q, R265W counted along it
Chain of human P2Y12 receptor R265W mutant (Q9H244 whole entry R265W): as the sequence (Q9H244 whole entry F198P) above, with P198F, R265W counted along it
Chain of human P2Y12 receptor F104S mutant (Q9H244 whole entry F104S): as the sequence (Q9H244 whole entry F198P) above, with F104S, P198F counted along it
Chain of human P2Y12 receptor H253S mutant (Q9H244 whole entry H253S): as the sequence (Q9H244 whole entry F198P) above, with P198F, H253S counted along it
Chain of human P2Y12 receptor R256T mutant (Q9H244 whole entry R256T): as the sequence (Q9H244 whole entry F198P) above, with P198F, R256T counted along it
Chain of human P2Y12 receptor S288P mutant (Q9H244 whole entry S288P): as the sequence (Q9H244 whole entry F198P) above, with P198F, S288P counted along it

Nc1ncnc2c1ncn2[C@@H]1O[C@H](COP(=O)(O)OP(=O)(O)O)[C@@H](O)[C@H]1O [ADP, Adenosine diphosphate]
IC50 [1]: 150 ± 50 nM
inhibition at 10 µM ([1]; CHO-K1, read-out: maximal inhibition of cAMP level at 10 μM ADP): ~40%
Max. inhibition by ADP (% of control) ([1]; F198P construct, CHO-K1, 20 μM forskolin, cAMP): 40.37 ± 10.64 ^b(3) % of control
IC50 [2]: 170 ± 90 nM
inhibition at 10 µM ([2]; CHO-K1, read-out: cAMP inhibition at 10 μM ADP): ~20%
Max. inhibition by ADP (% of control) ([2]; Y109S construct, CHO-K1, 20 μM forskolin, cAMP): 31.96 ± 0.15 ^b (3) % of control
IC50 [3]: 6460 ± 190 nM
Max. inhibition by ADP (% of control) ([3]; R256QR265W construct, CHO-K1, 20 μM forskolin, cAMP): 56.68 ± 6.32 ^a (3) % of control
IC50 [4]: 60 ± 10 nM
Max. inhibition by ADP (% of control) ([4]; F104S construct, CHO-K1, 20 μM forskolin, cAMP): 77.7 ± 1.12 (3) % of control
increase of potency of activation by ADP vs wild-type ([4]; F104S vs wild-type): 5 fold
IC50 [5]: 450 ± 210 nM
inhibition at 10 µM [5, 11]: ~60%
Max. inhibition by ADP (% of control) ([5]; R265W construct, CHO-K1, 20 μM forskolin, cAMP): 58.01 ± 3.08 ^a (3) % of control
IC50 [6]: 40 ± 10 nM
Max. inhibition by ADP (% of control) ([6]; S288P construct, CHO-K1, 20 μM forskolin, cAMP): 68.89 ± 6.24 (3) % of control
left shift of ADP concentration curve vs wild-type ([6]; S288P vs wild-type): about 4 fold
IC50 [7]: 250 ± 40 nM
inhibition at 10 µM ([7]; CHO-K1, read-out: cAMP inhibition at 10 μM ADP, wild-type, 10 μM ADP): ~85%
Max. inhibition by ADP (% of control) ([7]; Wild-type construct, CHO-K1, 20 μM forskolin, cAMP): 85.37 ± 2.14 (3) % of control
IC50 [8]: 570 ± 30 nM
Max. inhibition by ADP (% of control) ([8]; R256Q construct, CHO-K1, 20 μM forskolin, cAMP): 75.32 ± 6.91 (3) % of control
IC50 [9]: 290 ± 50 nM
Max. inhibition by ADP (% of control) ([9]; R256T construct, CHO-K1, 20 μM forskolin, cAMP): 79.53 ± 4.83 (3) % of control
IC50 [10]: 350 ± 210 nM
inhibition at 10 µM [10, 11]: ~60%
Max. inhibition by ADP (% of control) ([10]; H253S construct, CHO-K1, 20 μM forskolin, cAMP): 62.21 ± 1.93 (3) % of control

CSCCNc1nc(SCCC(F)(F)F)nc2c1ncn2[C@@H]1O[C@H](COP(=O)(O)OP(=O)(O)C(Cl)(Cl)P(=O)(O)O)[C@@H](O)[C@H]1O [AR-C69931MX]
shift of AR-C69931MX concentration curve vs wild-type ([3]; R256QR265W, in the presence of 10 μM ADP): leftward shift
AR-C69931MX concentration enough to block ADP-induced activation ([5]; R265W, 10 μM ADP): 30 nM
shift of AR-C69931MX concentration curve vs wild-type ([5]; R265W, in the presence of 10 μM ADP, compared to R256Q and R256T): even more leftward shift
antagonism effect of AR-C69931MX at 10 nM ([7]; wild-type, 10 nM AR-C69931MX, 10 μM ADP): did not occur
AR-C69931MX concentration required to completely inhibit 10 μM ADP-induced inhibition of cAMP ([7]; wild-type, 10 μM ADP): 1 µM
shift of AR-C69931MX concentration curve vs wild-type ([8]; R256Q, in the presence of 10 μM ADP): leftward shift
AR-C69931MX concentration enough to block ADP (10 μM)-induced activation ([9]; R256T, 10 μM ADP): 100 nM
shift of AR-C69931MX concentration curve vs wild-type ([9]; R256T, in the presence of 10 μM ADP): significant left shift

Source: PMC2948851 (European journal of pharmacology, 2010)
